Shown are actives, neighbours in structure and some others; about 2.3% of the full set was active somewhere.
TRPC6 inhibitor = mouse TRPC6 channel inhibition; 1.1% of 310,000 active; B-score at 10 µM; HEK293-TRPC6, membrane potential dye, ACh-evoked depolarization; active compounds read low; Q61143;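 active = B-score under library mean minus 3 SD, initial fluorescence not abnormally high, positive integrated signal ratio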;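 also: B-score derived from integrated fluorescence ratio over the kinetic read; more negative B-score means stronger inhibition of depolarization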
TRPC4 PAM = TRPC4 (mouse) allosteric potentiation. HEK293 TRPC4beta/mu-opioid, DAMGO EC20, Fluo-4 Ca2+ flux; active compounds read high. B-score at 10 µM. 0.42% of 310,000 active;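 active = B-score of calcium response area above 5 SD of library B-scores, with initial fluorescence ratio within 5 SD of library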;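 also: B-score of integrated fluorescence ratio over time as area under calcium response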
Target sequence (Q9QUQ5 whole entry, looked up): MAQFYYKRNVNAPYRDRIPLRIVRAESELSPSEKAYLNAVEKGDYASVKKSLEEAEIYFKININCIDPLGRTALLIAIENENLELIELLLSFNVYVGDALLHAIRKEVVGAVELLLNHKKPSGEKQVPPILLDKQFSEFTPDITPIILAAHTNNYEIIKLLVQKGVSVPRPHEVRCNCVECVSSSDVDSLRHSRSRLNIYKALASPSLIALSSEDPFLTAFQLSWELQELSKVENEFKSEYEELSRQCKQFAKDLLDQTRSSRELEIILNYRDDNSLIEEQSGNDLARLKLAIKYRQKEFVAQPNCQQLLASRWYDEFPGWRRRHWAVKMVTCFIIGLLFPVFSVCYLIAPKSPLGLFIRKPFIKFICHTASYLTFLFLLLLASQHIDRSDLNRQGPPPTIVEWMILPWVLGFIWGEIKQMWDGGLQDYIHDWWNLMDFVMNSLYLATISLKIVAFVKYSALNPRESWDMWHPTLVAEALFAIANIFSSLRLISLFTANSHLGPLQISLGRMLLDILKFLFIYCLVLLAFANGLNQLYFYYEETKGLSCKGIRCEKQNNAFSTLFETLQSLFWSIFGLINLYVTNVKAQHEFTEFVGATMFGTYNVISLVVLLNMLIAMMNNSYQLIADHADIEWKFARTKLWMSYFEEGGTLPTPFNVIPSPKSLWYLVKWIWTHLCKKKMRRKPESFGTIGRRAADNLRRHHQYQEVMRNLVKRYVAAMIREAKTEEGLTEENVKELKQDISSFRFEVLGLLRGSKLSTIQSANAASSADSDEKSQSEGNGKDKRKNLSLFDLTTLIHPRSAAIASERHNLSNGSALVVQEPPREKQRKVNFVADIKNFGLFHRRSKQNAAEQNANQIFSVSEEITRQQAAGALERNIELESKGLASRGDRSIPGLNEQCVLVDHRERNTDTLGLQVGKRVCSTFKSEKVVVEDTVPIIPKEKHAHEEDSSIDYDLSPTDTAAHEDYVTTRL
TRPC4 agonist = opens the mouse TRPC4 cation channel | Q9QUQ5 | HEK293 TRPC4beta/mu-opioid, Fluo4 calcium fluorescence; active compounds read high | B-score at 10 µM | 0.49% of 310,000 active | AID 2237;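 active = B-score above 5 SD of library B-scores, and initial fluorescence ratio not above library mean plus 5 SD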;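 also: positive B-score marks a calcium rise read as TRPC4 activation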
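Assay system – TRPC4beta and mu-opioid receptor HEK293 stable cells · Measured by – Fluo4 fluorescence, kinetic · Schedule – dye loading 45 min room temperature, 110 s kinetic read · Read-out – B-scored integrated calcium fluorescence ratio · Controls – buffer and maximal DAMGO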
TRPC6 activator = activates the mouse TRPC6 cation channel | Q61143 | HEK293-TRPC6 membrane potential dye fluorescence; active compounds read high | B-score at 10 µM | 0.13% of 310,000 active | AID 2550;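 active = B-score of the integrated fluorescence ratio above library mean plus 3 SD, and starting fluorescence ratio within library mean plus 5 SD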;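 also: higher score means more depolarization so channel activation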
TRPC4 inh = blocks the mouse TRPC4 cation channel. Q9QUQ5. HEK293 TRPC4beta/mu-opioid, DAMGO-evoked Fluo4 calcium flux; active compounds read low. B-score at 10 µM. 0.39% of 300,000 active;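 active = B-score over 3 SD under the library average, no early fluorescence shift, positive overall ratio signal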
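Assay system – HEK293 line stably carrying TRPC4beta and mu-opioid receptor · Doses – single dose · Detection – Fluo4 calcium-dye fluorescence, kinetic read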
Numbers without * were called inactive; i = inactive; . = no result given.

SMILES	TRPC6 inhibitor	TRPC4 PAM	TRPC4 agonist	TRPC6 activator	TRPC4 inh
CC[C@H](NC(=O)c1c(C)c(-c2ccccc2)nc2ccccc12)c1ccccc1	i	i	i	13*	i
c1csc(CNc2nc(-c3cccs3)nc3ccccc23)c1	i	i	i	i	-6*
O=[N+]([O-])c1ccc(-c2csc(N3CCc4ccccc4C3)n2)cc1	i	i	i	i	i
Cc1cccc(NC(=O)NCc2cccnc2)c1C	i	i	i	i	i
O=C(COc1ccc(Cl)cc1Br)Nc1ccncc1	i	i	i	i	i
CC(=O)C(C(C)=O)c1cc(NS(=O)(=O)c2ccccc2)ccc1NS(=O)(=O)c1ccccc1	i	i	47*	i	i
CC(C)NCC(O)COCCOc1ccc(C(C)(C)C)cc1 (centres undefined)	i	i	i	i	-5*
O=[N+]([O-])c1ccccc1CNC1CCCc2ccccc21 (centres undefined)	i	i	i	i	-6*
CCCCCC(=O)NNC(=S)NC(=O)c1ccc([N+](=O)[O-])cc1	i	i	79*	i	i
CC(NC(=O)/C(C#N)=C/c1ccc(C(=O)O)cc1)c1ccccc1 (centres undefined)	i	i	i	i	i
COc1ccccc1C(CNc1ncnc2sc(C)c(C)c12)N(C)C (centres undefined)	i	i	i	i	i
COc1cccc(CNCCc2c[nH]c3ccccc23)c1OCc1ccccc1	i	i	i	i	i
Cc1cc(NC(=O)CN2CCc3ccccc3C2)nc2c1c(=O)oc1ccccc12	i	i	98*	i	i
CC(=O)Nc1ccccc1OCC(=O)c1cc(C)n(Cc2cccs2)c1C	i	i	72*	i	i
O=C(Nc1ncc(Br)s1)C(Cc1ccccc1)n1cccc1 (centres undefined)	i	36*	i	i	i
Cc1nn2c(N3CCN(C)CC3)c3c(nc2c1-c1ccccc1)CCCC3	i	28*	i	i	i
OCCN(CC#CC(O)(c1ccccc1)c1ccccc1)CCO	i	i	i	i	i
CCn1c(=O)cc(OCC(=O)NCCCN2CC(C)CC(C)C2)c2ccccc21 (centres undefined)	i	i	90*	i	i
CCOC(=O)C1CCN(C(=O)CN(C)S(=O)(=O)c2ccc3c(c2)c(=O)n(C)c(=O)n3C)CC1	i	i	i	i	i
Cc1cc(OCCCCn2ccnc2)cc(C)c1Cl	i	i	141*	i	i
CCOC(=O)C1CCN(C(c2ccccn2)c2c(C)[nH]c3ccccc23)CC1 (centres undefined)	-5.8*	i	i	i	i
COc1ccc(Nc2ncnc3ccccc23)cc1	i	i	i	i	i
Fc1ccc(COc2ccccc2CNCc2ccncc2)cc1	i	i	i	i	i
CCN(Cc1ccccc1)S(=O)(=O)c1ccc(C(=O)N(CCCN(C)C)c2nc3ccc(F)cc3s2)cc1	i	i	63*	i	i
COc1ccccc1N1CCN(C2CCCN(C(=O)c3oc(C)cc3C)C2)CC1 (centres undefined)	i	i	54*	i	i
SMILES	TRPC6 inhibitor	TRPC4 PAM	TRPC4 agonist	TRPC6 activator	TRPC4 inh
O=C(NC1CCCCCCC1)c1cnccn1	i	12*	i	i	i
CC(C)CCOc1ccc(C(=O)NN2C(=O)NC3(CCCCC3)C2=O)cc1	i	i	i	i	i
Cc1cc(C)n(-c2nc(SCC(=O)O)c3c4c(sc3n2)COC(C)(C)C4)n1	i	i	i	i	i
COc1ccc(-c2nc3ccccc3[nH]2)cc1	i	i	i	i	i
Cc1onc(-c2ccccc2Cl)c1C(=O)N1CCN(C/C=C/c2ccccc2)CC1	i	i	101*	i	i
Cc1ccnc(NC(=O)CCC(=O)N(CC(=O)NCCc2ccccc2)c2ccccc2F)c1	i	i	i	i	i
C=CCc1ccccc1OCCCCN1CCCC1	i	i	i	i	i
CCn1cc([N+](=O)[O-])c(C(=O)Nc2nc3ccc(OC)cc3s2)n1	i	i	i	i	i
Cc1noc(C)c1-c1ccc2nc[nH]c(=O)c2c1	i	i	i	i	i
O=C(COc1ccccc1)NNC(=S)NC(=O)c1ccc(Cl)cc1Cl	i	i	69*	i	i
CC(=O)N1CCc2cc(S(=O)(=O)CCC(=O)N3CCN(c4cc(C)ccc4C)CC3)ccc21	i	i	i	i	i
COC(=O)[C@@]12CCCN1[C@H](c1ccc(-c3ccc(OC)cc3)cc1)[C@@H]1C(=O)N(C)C(=O)[C@@H]12	i	24*	i	i	i
CCOC(=O)C1CCN(c2cc3c(cc2NC(=O)c2cc(OC)ccc2Br)n(C)c(=O)n3C)CC1	i	12*	i	i	i
CCOC(=O)C1(Cc2ccccc2)CCN(Cc2ccc(C)s2)CC1	i	i	i	i	-8*
CCCCN1CCc2c([nH]c3ccccc23)C1=O	i	i	i	i	i
CCOc1c(C)cc(S(=O)(=O)NCc2ccccn2)c(C)c1C	i	i	i	i	i
Cn1c(=O)c2c(nc(N3CCN(c4ccc([N+](=O)[O-])cc4)CC3)n2C)n(C)c1=O	i	i	i	i	i
CN1CCC(=O)N([C@H](CSc2ccc(Br)cc2)Cc2ccccc2)CC1	i	i	79*	i	i
Cc1nc(S(=O)(=O)N2CCN(C3c4ccccc4-c4ccccc43)CC2)cn1C	i	i	i	i	i
Cc1cc(N2CCOCC2)nc2ccc(NC(=O)CCC(=O)N3CCN(c4ccccc4)CC3)cc12	i	i	i	i	i
O=C(NC(Nc1nc2ccc([N+](=O)[O-])cc2s1)(C(F)(F)F)C(F)(F)F)c1ccccc1Cl	-6.9*	i	i	14*	i
CN(Cc1ccccc1)C(=O)c1oc(=O)c2ccccc2c1-c1ccccc1	i	16*	i	i	i
CC1OC(OC2C(OC3C(O[C@H]4CC[C@]5(C)C6C=C[C@]78OC[C@@]9(CC[C@@H](C)[C@H](C)C97)[C@H](O)C[C@@]8(C)[C@]6(C)CC[C@H]5C4(C)C)OC(C)C(O)C3O)OC(CO)C(O)C2O)C(O)C(O)C1O (some centres undefined)	-5.1*	17*	376*	i	i
CC1CC(C)CN(CCCNS(=O)(=O)c2ccc3c(c2)oc(=O)n3C)C1 (centres undefined)	i	i	49*	i	i
O=C(c1ccccc1)N(Cc1ccc(F)cc1)Cc1nc2ccccc2c(=O)[nH]1	i	12*	i	i	i
Cc1[nH]c2ccccc2c1C(c1ccncc1)N1CCN(c2ccccc2F)CC1 (centres undefined)	i	i	i	i	i

Source: PubChem
